The nature of data set [1]: Dissociation constant, pKa of compound using buffers of given pH (range from 3.0 to 11.5) by UV-VIS spectrophotometry. The data set is classed as physicochemical. The method in brief: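 Compound (10 μL of 1 mg/mL) was put into 490 μL of buffers spanning pH 3.0–11.5 in 0.5-unit steps. UV spectra were scanned at 200–400 nm and 20 °C. pKa was fitted from the sigmoidal absorbance of the dissociated form versus pH.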

Data set [2] can be described thus: PBS buffer - Octanol distribution coefficient, logD of the compound at pH 7.4 by UHPLC-DAD-MS analysis. The data set is classed as physicochemical. The method, boiled down:
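Compound (0.25 mg) was put into 500 μL of a 1:1 water–octanol (logP) or PBS pH 7.4–octanol (logD) mixture. Samples were shaken 30 min and centrifuged 10 min at 10,000 rcf. Each phase was quantified by UHPLC-DAD-MS against calibration lines.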

The nature of data set [3]: Partition coefficient between Water and Octanol, logP of the compound by UHPLC-DAD-MS analysis. To be noted: pH 7.4.
The target of data set [4] is T1, 3-hydroxyacyl-CoA dehydrogenase type-2 (Homo sapiens) (UniProt Q99714).
T1 sequence (whole entry): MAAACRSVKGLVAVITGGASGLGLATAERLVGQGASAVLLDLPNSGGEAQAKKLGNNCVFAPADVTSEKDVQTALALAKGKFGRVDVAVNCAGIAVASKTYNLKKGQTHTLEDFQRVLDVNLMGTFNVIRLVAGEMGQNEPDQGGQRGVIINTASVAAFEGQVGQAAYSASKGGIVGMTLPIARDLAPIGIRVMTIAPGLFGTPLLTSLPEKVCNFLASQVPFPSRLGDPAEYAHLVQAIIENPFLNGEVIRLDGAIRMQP
The data set can be described thus: Inhibition of recombinant 17beta-HSD10 (unknown origin) expressed in Escherichia coli BL21 (DE3) assessed as residual activity at 10 uM using acetoacetyl-CoA as substrate by SAAC method relative to control. The method in brief:
(§1)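 Recombinant 17β-HSD10 from E. coli BL21(DE3), 0.15 μg, was mixed with 320 μmol/L NADH in Tris-HCl pH 7.4 assay buffer. It was preincubated 5 min at 37 °C with 1 or 10 μM inhibitor or vehicle, then 320 μmol/L acetoacetyl-CoA was added. A340 was followed for 5 min. Residual activity is % of control, triplicate mean ± SD, with t-test versus control.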

A short description of data set [5]: Aqueous solubility, logS of the compound at pH 7.4 phosphate buffer by nephelometry assay. It is filed as physicochemical. The method in brief: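 Nephelometry of compound suspensions in phosphate buffer pH 7.4. Stock was 160 μg/mL, sonicated and auto-diluted over 0–160 μg/mL, with higher stocks (640 μg/mL, 2.54 mg/mL) used if needed. Wells were shaken 30 s and laser-scanned. Solubility was derived by segmental linear regression.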

The target of data set [6] is T1, 3-hydroxyacyl-CoA dehydrogenase type-2 (Homo sapiens). The data set can be described thus: Inhibition of recombinant 17beta-HSD10 (unknown origin) expressed in Escherichia coli BL21 (DE3) assessed as residual activity at 1 uM using acetoacetyl-CoA as substrate by SAAC method relative to control. The method in brief: as §1
The target in data set [7] is T2, 3-hydroxyacyl-CoA dehydrogenase type-2 (Homo sapiens, UniProt Q99714).
T2 sequence (Q99714 whole entry): T1 sequence (whole entry)
The data set can be described thus: Inhibition of human recombinant 17beta-HSD10 expressed in bacterial expression system assessed as decrease in NADH using acetoacetyl-CoA as substrate. The method, boiled down: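 Recombinant 17β-HSD10 from E. coli BL21(DE3), 0.15 μg, was mixed with 320 μmol/L NADH in 10 mM Tris-HCl pH 7.4 buffer (150 mM NaCl, 1 mM DTT, 0.001% Tween 20, 0.01% BSA). It was preincubated 5 min at 37 °C with inhibitor, then 320 μmol/L acetoacetyl-CoA was added. A340 was followed for 5 min. IC50 came from non-linear regression of ≥3 independent runs in triplicate; Ki was calculated from IC50 per Cer et al.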

Consider `COc1ccc2nc(/N=C/c3ccc(O)c(Cl)c3)sc2c1`, for which the pKa in data set [1] came to 11.6. The compound also registered a logD in data set [2] of 3.95. The same compound came in with a logP in data set [3] of 3.79. The Activity in data set [4] was 76.6%. The compound further gave a logS0 in data set [5] of -4.73.

In the case of `CN(C)C(=O)c1ccc2nc(NC(=O)Nc3ccc(O)c(Cl)c3)sc2c1`, the pKa in data set [1] is 9.51. Also, the Activity came to 70% in data set [6] and 31% in data set [4]. For the same compound, the logD in data set [2] came out at 2.95. In data set [3], the logP was 2.94. The logS0 in data set [5] is given as -4.81.

For the compound `CCOC(=O)c1ccc2nc(NC(=O)Nc3ccc(O)c(Cl)c3)sc2c1`, the pKa in data set [1] was determined as 9.26. The compound also yielded a logD in data set [2] of 4.64. This compound showed a log partition coefficient (logP) in data set [3] of 4.58. In addition, in data set [4], the Activity was found to be 58.6%. In data set [5], this compound had a logS0 of -4.81.

Take `Oc1ccc(/N=C/c2nc3ccccc3s2)cc1Cl`: the pKa in data set [1] amounted to 9.14. Moreover, the logD in data set [2] turned out to be 2.73. In data set [3], this compound displayed a logP of 2.94. Besides, in data set [4], the Activity stood at 68.7%. For the same compound, in data set [5], the logS0 is -4.68.

As to `COc1ccc2nc(NC(=O)Nc3ccc(O)c(Br)c3)sc2c1`, the IC50 in data set [7] amounted to 1300 nM.

For the compound `CN(C)c1ccc2nc(NC(=O)Nc3ccc(O)c(Cl)c3)sc2c1`, in data set [1], the pKa was 4.61. Further, the Activity in data set [6] amounted to 62.7%; in data set [4], 27%. In data set [2], the logD came to 4.08. In addition, the log partition coefficient (logP) in data set [3] is 4.09. The compound also came in with a logS0 in data set [5] of -4.08.

In data set [1], `Oc1ccc(NCc2nc3ccccc3s2)cc1Cl` gave a pKa of 9.07. In addition, the logD in data set [2] is 3.88. Moreover, in data set [3], the logP was found to be 3.77. The Activity in data set [4] worked out at 72.1%. The logS0 in data set [5] is listed as -4.69.

Turning to `CS(=O)(=O)c1ccc2nc(NC(=O)Nc3ccc(O)c(Cl)c3)sc2c1`, the IC50 in data set [7] was found to be 900 nM.

Compound `COc1ccc2nc(NCc3ccc(O)c(Cl)c3)sc2c1` returned a pKa in data set [1] of 8.4. Besides, the figures for the Activity in data set [6] and in data set [4] were 74.4% and 33.2%, respectively. Also, the pH-dependent lipophilicity (logD) in data set [2] was 4.17. The logP in data set [3] turned out to be 4.19. The compound also had a logS0 in data set [5] of -4.73.

With `COc1ccc2nc(NC(=O)Nc3ccc(O)c([N+](=O)[O-])c3)sc2c1`, in data set [1], the pKa came to 10.4. The compound also yielded a logD in data set [2] of 3.44. The same compound returned a logP in data set [3] of 3.47. In data set [4], the Activity was determined as 79.4%. In data set [5], this compound gave a logS0 of -4.78.

Consider `Oc1ccc(CNCc2nc3ccccc3o2)cc1Cl`, for which the pKa in data set [1] is 8.74. The logD in data set [2] was determined as 3.19. The logP in data set [3] was 3.14. The Activity in data set [4] came out at 67.6%. In data set [5], this compound returned a logS0 of -3.38.

`Oc1ccc(CNCc2nc3ccccc3s2)cc1Cl` came in with a pKa in data set [1] of 8.79. Besides, the logD in data set [2] stood at 4.04. For the same compound, the logP in data set [3] stood at 4.03. Moreover, the Activity in data set [4] was found to be 54.1%. The logS0 in data set [5] is given as -3.99.

`Oc1ccc(CNCc2cc3ccccc3[nH]2)cc1Cl` registered a pKa in data set [1] of 7.6. For the same compound, the logD in data set [2] came out at 2.73. In data set [3], this compound had a logP of 2.84. In addition, in data set [4], the Activity was 73.8%. Further, the logS0 in data set [5] was -3.39.

Values taken from ChEMBL document CHEMBL5620402, “Development of submicromolar 17β-HSD10 inhibitors and their in vitro and in vivo evaluation” (Eur J Med Chem, 2023).
